# Reference: ChEMBL document CHEMBL1149311, “Synthesis and antitumor activity of methyltriazene prodrugs simultaneously releasing DNA-methylating agents and the antiresistance drug O(6)-benzylguanine” (J Med Chem, 2004)
# Legend:
# DU-145 = experiment: Antitumor activity against human DU145 cells; format: functional
# Procedure, shortened: (§1)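 Tested in the NCI in vitro disease-oriented human tumor cell screen. The endpoints are IC50 (molar concentration giving 50% growth inhibition), TGI (total growth inhibition) and LC50 (50% net cell death). The maximal concentration tested was 100 μM. Subpanel values are means of several individual cell lines.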
# [1] = test system: Non-small cell lung cancer cell line; experiment: Antitumor activity against human NCI non-small cell lung cancer cell line panel; format: functional, cell-based; procedure, shortened: as §1
# [2] = Half life of hydrolysis in deuterated phosphate buffer at pD 7.8; details: deuterated phosphate buffer, pH 7.8
# carcinoma cell line = experiment: Antitumor activity against human NCI ovarian carcinoma cell line panel; format: functional, cell-based; procedure, shortened: as §1
# OVCAR-3 = experiment: Antitumor activity against human OVCAR-3 cells; format: functional; procedure, shortened: as §1
# NCI-H322M = experiment: Antitumor activity against human NCI-H322M cells; format: functional; procedure, shortened: as §1
# BT-549 = experiment: Antitumor activity against human BT549 cells; format: functional; procedure, shortened: as §1
# U-251 = experiment: Antitumor activity against human U251 cells; format: functional
# Procedure, shortened: (§2)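 NCI in vitro disease-oriented tumour cell line screen. Read-outs are IC50 (molar concentration giving 50% growth inhibition), TGI (molar concentration giving total inhibition of net growth) and LC50 (molar concentration giving 50% net cell death). The maximal concentration tested was 100 μM.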
# HOP-62 = experiment: Antitumor activity against human HOP62 cells; format: functional; procedure, shortened: as §1
# IGROV-1 = experiment: Antitumor activity against human IGROV1 cells; format: functional; procedure, shortened: as §1
# KM12 = experiment: Antitumor activity against human KM12 cells; format: functional; procedure, shortened: as §1
# TK-10 = experiment: Antitumor activity against human TK10 cells; format: functional; procedure, shortened: as §2
# PC-3 = experiment: Antitumor activity against human PC3 cells; format: functional; procedure, shortened: as §1
# SF-295 = experiment: Antitumor activity against human SF295 cells; format: functional; procedure, shortened: as §1
# SK-MEL-2 = experiment: Antitumor activity against human SK-MEL-2 cells; format: functional; procedure, shortened: as §1
# SNB-19 = experiment: Antitumor activity against human SNB19 cells; format: functional; procedure, shortened: as §1
# NCI [3] = experiment: Antitumor activity against human NCI renal cancer cell line panel; format: functional, cell-based; procedure, shortened: as §1
# UACC-257 = experiment: Antitumor activity against human UACC257 cells; format: functional; procedure, shortened: as §2
# M14 = experiment: Antitumor activity against human M14 cells; format: functional; procedure, shortened: as §1
# 786-0 = experiment: Antitumor activity against human 786-0 cells; format: functional; procedure, shortened: as §1
# NCI-H23 = experiment: Antitumor activity against human NCI-H23 cells; format: functional; procedure, shortened: as §1
# SF-539 = experiment: Antitumor activity against human SF539 cells; format: functional; procedure, shortened: as §1
# [4] = Antitumor activity against human LOX IMV1 cells; format: functional, cell-based; procedure, shortened: as §1
# HOP-92 = experiment: Antitumor activity against human HOP92 cells; format: functional; procedure, shortened: as §1
# SK-MEL-28 = experiment: Antitumor activity against human SK-MEL-28 cells; format: functional; procedure, shortened: as §1
# HL-60 = experiment: Antitumor activity against human HL60 cells; format: functional; procedure, shortened: as §1
# UO-31 = experiment: Antitumor activity against human UO31 cells; format: functional; procedure, shortened: as §2
# OVCAR-8 = experiment: Antitumor activity against human OVCAR8 cells; format: functional; procedure, shortened: as §1
# HCT-116 = experiment: Antitumor activity against human HCT116 cells; format: functional; procedure, shortened: as §1
# SW-620 = experiment: Antitumor activity against human SW620 cells; format: functional; procedure, shortened: as §2
# NCI [5] = experiment: Antitumor activity against human NCI colon cancer cell line panel; format: functional, cell-based; procedure, shortened: as §1
# EKVX = experiment: Antitumor activity against human EKVX cells; format: functional; procedure, shortened: as §1
# SNB-75 = experiment: Antitumor activity against human SNB75 cells; format: functional; procedure, shortened: as §2
# K562 = experiment: Antitumor activity against human K562 cells; format: functional; procedure, shortened: as §1
# OVCAR-5 = experiment: Antitumor activity against human OVCAR5 cells; format: functional; procedure, shortened: as §1
# MCF7 = experiment: Antitumor activity against human MCF7 cells; format: functional; procedure, shortened: as §1
# T47D = experiment: Antitumor activity against human T47D cells; format: functional; procedure, shortened: as §2
# NCI-H460 = experiment: Antitumor activity against human NCI-H460 cells; format: functional; procedure, shortened: as §1
# SK-MEL-5 = experiment: Antitumor activity against human SK-MEL-5 cells; format: functional; procedure, shortened: as §1
# NCI [6] = experiment: Antitumor activity against human NCI leukemia cell line panel; format: functional, cell-based; procedure, shortened: as §1
# OVCAR-4 = experiment: Antitumor activity against human OVCAR4 cells; format: functional; procedure, shortened: as §1
# [7] = read-out: Log LC50 (the source's name) (converted)
smiles,measurement,setting,value
CN(/N=N/c1nc(OCc2ccccc2)c2nc[nH]c2n1)C(=O)N(C)/N=N/c1nc(OCc2ccccc2)c2nc[nH]c2n1,GI50,DU-145,38.9 µM
same,CC50,DU-145; [7],> 100 µM
same,TGI,DU-145; read-out: Log TGI (converted),> 100 µM
same,IC50,[1],42 µM
same,TGI,[1],> 100 µM
same,half-life,[2],7.17 h
same,IC50,carcinoma cell line,50 µM
same,TGI,carcinoma cell line,> 100 µM
same,GI50,OVCAR-3,34.7 µM
same,LC50,OVCAR-3,> 100 µM
same,TGI,OVCAR-3; read-out: Log TGI (converted),> 100 µM
same,GI50,NCI-H322M,41.7 µM
same,CC50,NCI-H322M; [7],> 100 µM
same,TGI,NCI-H322M; read-out: Log TGI (converted),> 100 µM
same,GI50,BT-549,36.3 µM
same,CC50,BT-549; [7],> 100 µM
same,TGI,BT-549; read-out: Log TGI (converted),> 100 µM
same,GI50,U-251,50.1 µM
same,CC50,U-251; [7],> 100 µM
same,TGI,U-251; read-out: Log TGI (converted),> 100 µM
same,GI50,HOP-62,95.5 µM
same,LC50,HOP-62,> 100 µM
same,TGI,HOP-62; read-out: Log TGI (converted),> 100 µM
same,GI50,IGROV-1,34.7 µM
same,CC50,IGROV-1; [7],> 100 µM
same,TGI,IGROV-1; read-out: Log TGI (converted),> 100 µM
same,GI50,KM12,85.1 µM
same,CC50,KM12; [7],> 100 µM
same,TGI,KM12; read-out: Log TGI (converted),> 100 µM
same,GI50,TK-10,26.9 µM
same,CC50,TK-10; [7],> 100 µM
same,TGI,TK-10; read-out: Log TGI (converted),> 100 µM
same,GI50,PC-3,40.7 µM
same,CC50,PC-3; [7],> 100 µM
same,TGI,PC-3; read-out: Log TGI (converted),> 100 µM
same,GI50,SF-295,32.4 µM
same,CC50,SF-295; [7],> 100 µM
same,TGI,SF-295; read-out: Log TGI (converted),> 100 µM
same,GI50,SK-MEL-2,64.6 µM
same,CC50,SK-MEL-2; [7],> 100 µM
same,TGI,SK-MEL-2; read-out: Log TGI (converted),> 100 µM
same,GI50,SNB-19,> 100 µM
same,LC50,SNB-19,> 100 µM
same,TGI,SNB-19; read-out: Log TGI (converted),> 100 µM
same,IC50,NCI [3],36 µM
same,TGI,NCI [3],87 µM
same,GI50,UACC-257,55 µM
same,CC50,UACC-257; [7],> 100 µM
same,TGI,UACC-257; read-out: Log TGI (converted),> 100 µM
same,GI50,M14,70.8 µM
same,CC50,M14; [7],> 100 µM
same,TGI,M14; read-out: Log TGI (converted),> 100 µM
same,GI50,786-0,60.3 µM
same,LC50 (concentration giving 50% net cell death),786-0,> 100 µM
same,TGI,786-0; read-out: Log TGI (converted),> 100 µM
same,GI50,NCI-H23,34.7 µM
same,LC50 (50% net cell kill),NCI-H23,> 100 µM
same,TGI,NCI-H23; read-out: Log TGI (converted),> 100 µM
same,GI50,SF-539,38 µM
same,CC50,SF-539; [7],> 100 µM
same,TGI,SF-539; read-out: Log TGI (converted),> 100 µM
same,GI50,[4],37.2 µM
same,CC50,[4]; [7],> 100 µM
same,TGI,[4]; read-out: Log TGI (converted),> 100 µM
same,GI50,HOP-92,30.2 µM
same,CC50,HOP-92; [7],> 100 µM
same,TGI,HOP-92; read-out: Log TGI (converted),> 100 µM
same,GI50,SK-MEL-28,> 100 µM
same,CC50,SK-MEL-28; [7],> 100 µM
same,TGI,SK-MEL-28; read-out: Log TGI (converted),> 100 µM
same,GI50,HL-60,63.1 µM
same,CC50,HL-60; [7],> 100 µM
same,TGI,HL-60; read-out: Log TGI (converted),> 100 µM
same,GI50,UO-31,36.3 µM
same,CC50,UO-31; [7],> 100 µM
same,TGI,UO-31; read-out: Log TGI (converted),> 100 µM
same,GI50,OVCAR-8,51.3 µM
same,LC50 (concentration giving 50% net cell death),OVCAR-8,> 100 µM
same,TGI,OVCAR-8; read-out: Log TGI (converted),> 100 µM
same,GI50,HCT-116,35.5 µM
same,CC50,HCT-116; [7],> 100 µM
same,TGI,HCT-116; read-out: Log TGI (converted),> 100 µM
same,GI50,SW-620,72.4 µM
same,CC50,SW-620; [7],> 100 µM
same,TGI,SW-620; read-out: Log TGI (converted),> 100 µM
same,IC50,NCI [5],45 µM
same,TGI,NCI [5],> 100 µM
same,GI50,EKVX,38 µM
same,CC50,EKVX; [7],> 100 µM
same,TGI,EKVX; read-out: Log TGI (converted),> 100 µM
same,GI50,SNB-75,> 100 µM
same,CC50,SNB-75; [7],> 100 µM
same,TGI,SNB-75; read-out: Log TGI (converted),> 100 µM
same,GI50,K562,75.9 µM
same,CC50,K562; [7],> 100 µM
same,TGI,K562; read-out: Log TGI (converted),> 100 µM
same,GI50,OVCAR-5,63.1 µM
same,CC50,OVCAR-5; [7],> 100 µM
same,TGI,OVCAR-5; read-out: Log TGI (converted),> 100 µM
same,GI50,MCF7,42.7 µM
same,CC50,MCF7; [7],> 100 µM
same,TGI,MCF7; read-out: Log TGI (converted),> 100 µM
same,GI50,T47D,39.8 µM
same,CC50,T47D; [7],> 100 µM
same,TGI,T47D; read-out: Log TGI (converted),> 100 µM
same,GI50,NCI-H460,26.3 µM
same,CC50,NCI-H460; [7],> 100 µM
same,TGI,NCI-H460; read-out: Log TGI (converted),> 100 µM
same,GI50,SK-MEL-5,20.9 µM
same,CC50,SK-MEL-5; [7],> 100 µM
same,TGI,SK-MEL-5; read-out: Log TGI (converted),61.7 µM
same,IC50,NCI [6],55 µM
same,TGI,NCI [6],> 100 µM
same,CC50,NCI [6]; read-out: LC50 (the source's name),> 100 µM
same,GI50,OVCAR-4,> 100 µM
same,CC50,OVCAR-4; [7],> 100 µM
same,TGI,OVCAR-4; read-out: Log TGI (converted),> 100 µM
